From ChEMBL document CHEMBL1142669, “Synthesis and evaluation of double-prodrugs against HIV. Conjugation of D4T with 6-benzyl-1-(ethoxymethyl)-5-isopropyluracil (MKC-442, emivirine)-type reverse transcriptase inhibitors via the SATE prodrug approach” (J Med Chem, 2005) come the findings set out here.

The structures appear in SMILES notation.

For test [1], the system named is Human immunodeficiency virus 1. Nature of the test: Effective concentration of compound to inhibit human immunodeficiency virus HIV-1 wild type strain IIIB multiplication in thymidine-kinase-deficient CEM cells. It counts as functional, organism-based. The settings on record: Human immunodeficiency virus 1, CCRF-CEM. In a few lines: (§1)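 HIV-1 strains HTLV-IIIB (wild type) and N119 (RT Y181C) were grown in H9 cells in RPMI 1640 with 10% heat-inactivated FCS. CEM wt or CEM TK- cells were infected at 0.005 MOI with compound dilutions for 6 days, alongside infected and uninfected controls. HIV expression was read by HIV-1 antigen ELISA. IC50 was interpolated from % inhibition versus concentration plots.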

Test [2] concerns Human immunodeficiency virus 1. As to the kind of experiment: Effective concentration of compound to inhibit human immunodeficiency virus HIV-1 wild type strain IIIB multiplication in MT-4 infected cells. It counts as functional, organism-based. In a few lines:
(§2)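 MT-4 cells were infected at 0.005 MOI and cultured 6 days in growth medium (RPMI 1640, 10% heat-inactivated FCS, antibiotics) with the compound dilutions. Infected and uninfected cultures without compound ran in parallel. HIV expression was quantified indirectly by MTT assay. EC50 was interpolated from plots of percent inhibition versus concentration.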

For test [3], the system named is Human immunodeficiency virus 2. As to the kind of experiment: Effective concentration of compound to inhibit human immunodeficiency virus HIV-2 multiplication in CEM wild type cells. It counts as functional, organism-based. Particulars: Human immunodeficiency virus 2, CCRF-CEM. In a few lines:
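CEM wild-type cells were infected at 0.005 MOI and held 6 days in growth medium containing the compound dilutions, alongside untreated infected and uninfected controls. HIV-1 or HIV-2 antigen was detected by ELISA. EC50 was interpolated from plots of percent inhibition versus concentration.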

Test [4] has as its system Human immunodeficiency virus 2. Nature of the test: Effective concentration of compound to inhibit human immunodeficiency virus HIV-2 multiplication in MT-4 infected cells. It counts as functional, organism-based. In a few lines:
as §2

Test [5] relates to Human immunodeficiency virus 2. Nature of the test: Effective concentration of compound to inhibit human immunodeficiency virus HIV-2 multiplication in thymidine-kinase-deficient CEM cells. It counts as functional, organism-based. Particulars: Human immunodeficiency virus 2, CCRF-CEM. In a few lines:
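Thymidine-kinase-deficient CEM cells were infected with HIV-2 at 0.005 MOI and incubated 6 days with compound dilutions, alongside infected and uninfected controls without compound. Virus expression was quantified by HIV-2 antigen ELISA. ED50 was interpolated from percent inhibition versus concentration plots; three independent tests.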

A further test deals with CCRF-CEM. As to the kind of experiment: Cytotoxic concentration was measured in CEM wild-type/thymidine-kinase-deficient CEM Cells. The settings on record: Homo sapiens. It counts as functional. In a few lines: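 Uninfected CEM wild-type and CEM TK- cultures were exposed to the compound dilutions in parallel with the antiviral tests. Cell growth inhibition of 30% versus control cultures was considered significant. CC50 was interpolated from plots of percent inhibition against concentration.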

For test [6], the system named is Human immunodeficiency virus 1. Nature of the test: Effective concentration of compound to inhibit human immunodeficiency virus HIV-1 strain N119 multiplication in CEM wild type cells. It counts as functional, organism-based. The settings on record: Human immunodeficiency virus 1, CCRF-CEM. In a few lines:
as §1

Test [7] has as its system Human immunodeficiency virus 1. As to the kind of experiment: Effective concentration of compound to inhibit human immunodeficiency virus HIV-1 strain N119 multiplication in thymidine-kinase-deficient CEM cells. It counts as functional, organism-based. Particulars: Human immunodeficiency virus 1, CCRF-CEM. In a few lines: as §1
The subject of test [8] is Human immunodeficiency virus 1. As to the kind of experiment: Effective concentration of compound to inhibit human immunodeficiency virus HIV-1 wild type strain IIIB multiplication in CEM wild type cells. It counts as functional, organism-based. Particulars: Human immunodeficiency virus 1, CCRF-CEM. In a few lines: as §1
For test [9], the system named is Human immunodeficiency virus 1. Nature of the test: Effective concentration of compound to inhibit human immunodeficiency virus HIV-1 strain N119 multiplication in MT-4 infected cells. It counts as functional, organism-based. In a few lines: as §2
The next test has as its system MT4. As to the kind of experiment: Cytotoxic concentration required to reduce the viability of normal uninfected MT-4 cells. It counts as functional. The settings on record: Homo sapiens. In a few lines:
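Uninfected MT-4 cultures were grown with the same compound dilutions as the antiviral assay, run in parallel. A 30% inhibition of cell growth relative to control cultures counted as significant. CC50 was interpolated from plots of percent inhibition versus compound concentration.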

Test [10] deals with Human immunodeficiency virus 2. Nature of the test: Effective dose was measured against human immunodeficiency virus type 2 in thymidine-kinase-deficient CEM Cells; experiment 1. It counts as functional. Particulars: Human immunodeficiency virus 2, CCRF-CEM; read-out: ED50 (the source's name). In a few lines: (§3)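 HIV-2 strain SBL 6669 in CEM TK- cells, infected at 0.005 MOI and kept with compound dilutions for 6 days, with infected and uninfected controls. Readout was HIV-2 antigen ELISA. The 50% effective value was interpolated from % inhibition versus concentration plots. Each line is one of three independent tests.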

In test [11] the test system is Human immunodeficiency virus 2. Nature of the test: Effective dose was measured against human immunodeficiency virus type 2 in thymidine-kinase-deficient CEM Cells; experiment 2. It counts as functional. The settings on record: Human immunodeficiency virus 2, CCRF-CEM; read-out: ED50 (the source's name). In a few lines:
as §3

In test [12] the test system is Human immunodeficiency virus 2. As to the kind of experiment: Effective dose was measured against human immunodeficiency virus type 2 in thymidine-kinase-deficient CEM Cells; experiment 3. Particulars: Human immunodeficiency virus 2, CCRF-CEM; read-out: ED50 (the source's name). It counts as functional. In a few lines: as §3

As for `CCc1c(Cc2cc(C)cc(C)c2)n(COC/C=C/c2ccc(O)cc2)c(=O)[nH]c1=O`, the EC50 was 6 nM in test [1]; 20 nM in test [2]; above 10000 nM in test [3]; above 10000 nM in test [4]; above 10000 nM in [5]; 400 nM in test [6]. Besides, the EC50 came to 200 nM in test [7], 2 nM in [8] and 2400 nM in test [9]. For the same compound, the values for the half-maximal cytotoxic concentration (CC50) with CCRF-CEM and in the test with MT4 were 32000 nM and 35000 nM, respectively.

Consider `CCc1c(Cc2cc(C)cc(C)c2)n(COC/C=C/c2ccc(O[P@](=O)(OCCSC(=O)C(C)(C)C)OC[C@@H]3C=C[C@H](n4cc(C)c(=O)[nH]c4=O)O3)cc2)c(=O)[nH]c1=O`, for which the EC50 turned out to be 5 nM in [1]; 40 nM in test [2]; 100 nM in [3]; 4000 nM in test [5]; 3000 nM in test [10]; 300 nM in test [6]. Besides, the EC50 in test [11] stood at 4000 nM; in [7] it was 200 nM; in [12] it was 5000 nM; in [8] it was 10 nM; in test [9], 3300 nM. Further, the cytotoxic concentration (CC50) (as a rule, the concentration at which the toxic effect on the cells reaches its halfway point) in the test on CCRF-CEM was 32000 nM; in the test on MT4, 35000 nM.

Take `CCc1c(Cc2cc(C)cc(C)c2)n(COCc2ccc(OCc3ccccc3)cc2)c(=O)[nH]c1=O`: the EC50 came out at 30 nM in [2] and 300 nM in [9]. For the same compound, the midpoint of cytotoxicity in the test with MT4, the CC50, lay at 12000 nM.

For `CCOCn1c(Cc2ccccc2)c(C(C)C)c(=O)[nH]c1=O` [EMIVIRINE], the EC50 in test [1] was above 10000 nM; in [3], above 10000 nM; in test [4], above 10000 nM; in test [5] it was above 10000 nM; in test [6] it was above 100000 nM; in [7], above 10000 nM. Moreover, the EC50 in test [8] turned out to be 30 nM; in test [9] it was 79000 nM. Further, the CC50 in the test with CCRF-CEM and with MT4 was above 100000 nM throughout.

Regarding `Cc1cn([C@H]2C=C[C@@H](CO)O2)c(=O)[nH]c1=O` [STAVUDINE], the EC50 in test [1] is above 10000 nM; in test [2], 500 nM; in [3], 100 nM; in test [4], 500 nM; in test [5] it was above 10000 nM; in test [6], 800 nM. In addition, the EC50 in test [7] was above 10000 nM; in test [8], 300 nM; in test [9], 1800 nM. Moreover, the CC50 in the test with CCRF-CEM and with MT4 was above 100000 nM each time.

Take `CCOCn1c(Cc2ccccc2)c(C(C)C)c(=O)n(C(=O)c2ccc(OP(=O)(OCCSC(=O)C(C)(C)C)OCC3C=CC(n4cc(C)c(=O)[nH]c4=O)O3)cc2)c1=O` (centres undefined): the EC50 in [1] came out at 6 nM; in test [2], 30 nM; in [3], 20 nM; in test [5] it was 3000 nM; in [10], 3000 nM; in [6] it was 30 nM. The EC50 in [11] was determined as 3000 nM; in test [7] it was 300 nM; in [12] it was 4000 nM; in test [8] it was 30 nM; in test [9], 2700 nM. Besides, the CC50 in the test with CCRF-CEM was determined as 32000 nM; with MT4 it was 35000 nM.

As for `CCc1c(Cc2cc(C)cc(C)c2)n(COC/C=C/c2ccc(OC(=O)c3ccccc3)cc2)c(=O)[nH]c1=O`, the EC50 in test [2] was found to be 5 nM; in test [9] it was 1000 nM. Further, in the test on MT4, half-maximal cytotoxicity (CC50) was put at 35000 nM.

Take `CCc1c(Cc2cc(C)cc(C)c2)n(COCc2ccc(O[P@](=O)(OCCSC(=O)C(C)(C)C)OC[C@@H]3C=C[C@H](n4cc(C)c(=O)[nH]c4=O)O3)cc2)c(=O)[nH]c1=O`: the EC50 was 3 nM in [2]; 100 nM in [3]; 4000 nM in [4]; 2000 nM in test [5]; 3000 nM in [10]; 2000 nM in test [11]. Also, the EC50 in test [12] was 2000 nM; in [9], 400 nM. In addition, the 50% cytotoxic concentration (CC50) with CCRF-CEM came out at 32000 nM; in the test with MT4, 35000 nM.
